Screening results as filed in PubChem.
SIRT5 inh: sirtuin-5 (human) deacylase inhibition | Purified SirT5, succinyl-peptide AMC, trypsin-coupled fluorescence | AID 652115 | inhibition, % at 15 µM | 330,000 compounds, 1.1% hits; in the data active = inhibition above about 15%; inconclusive = no clear call, values can overlap the other calls
Target sequence (Q9NXA8 whole entry, looked up): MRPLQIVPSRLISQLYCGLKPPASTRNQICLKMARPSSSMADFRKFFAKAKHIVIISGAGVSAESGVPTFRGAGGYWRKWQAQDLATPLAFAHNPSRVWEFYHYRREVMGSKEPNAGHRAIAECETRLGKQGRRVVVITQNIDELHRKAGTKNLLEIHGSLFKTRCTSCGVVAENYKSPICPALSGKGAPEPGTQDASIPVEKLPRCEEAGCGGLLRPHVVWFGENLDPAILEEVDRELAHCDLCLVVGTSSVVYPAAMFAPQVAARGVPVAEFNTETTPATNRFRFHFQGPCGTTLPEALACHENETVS
Ecoli rRNA inh: inhibitors of bacterial rRNA selective over humanized ribosomes | GFP signal change (wild-type ribosome), % (no concentration beside the values) | 350,000 compounds, 1.6% hits | E. coli WT GFP vs humanized-ribosome RFP mutants, fluorescence, 24 h; hits give low values; DMSO median 0, no signal -100 | AID 720706;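 active = significant combined selectivity score with lowered wild-type GFP, culture density cut under 30%, mutant RFP and density less affected; inactive = any of these conditions unmet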
Cneo AK release: causes C. neoformans cell lysis; adenylate kinase release luminescence, 4 h; normalised: neutral wells 0, clomiphene wells 100; lysis activity, % at 15 µM; 360,000 compounds, 0.2% hits; AID 651654;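 active = mean lysis activity across replicates of at least 80%, whatever share of replicates individually reach that level; inactive = mean lysis activity below 80%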
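Signal: Adenylate kinase release luminescence | Assay system: Log-phase Cryptococcus neoformans yeast cells | Input: Cells at 5 × 10^6 per mL | Buffer or medium: Fresh YPD growth medium | Compound: Single dose | Schedule: Static 4 h at 37 °C with compound, 1 h detection | Controls: Clomiphene | Read-out: Luminescence rise reflecting yeast cell lysis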
C2C12 statin: suppression of simvastatin myotoxicity. C2C12 myotubes + simvastatin, ATP luminescence, 48 h; scaled: DMSO 0, geranylgeraniol control 100. AID 602340. rescue of ATP level, % at 7.49 µM. 330,000 compounds, 0.78% hits;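 active = mean ATP rescue above about 67%, or every replicate alone reaching that limit, limit read from the data, passing the limit was not always enough; inconclusive = no clear call, values can overlap the other calls; inactive = mean under the limit and some replicate under it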;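 note: myotubes were challenged with 10 µM simvastatin during compound exposure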
S100A4 MyoIIA: S100A4-myosin IIA interaction inhibition | P26447 | S100A4/TAMRA-MyoIIA peptide fluorescence polarization | 360,000 compounds, 0.14% hits | inhibition, % at 10.7 µM;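 active = mean inhibition of at least 70% across replicates, with every replicate also reaching that level; inconclusive = mean inhibition reaches 70% but some replicates fall short; inactive = mean inhibition below 70%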
Target sequence (P26447 whole entry, looked up): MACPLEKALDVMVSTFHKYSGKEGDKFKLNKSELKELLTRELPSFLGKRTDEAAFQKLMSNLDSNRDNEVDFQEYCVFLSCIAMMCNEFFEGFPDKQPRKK
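Assay system: human S100A4 monomer with TAMRA-labelled myosin IIA peptide / Buffer or medium: Calcium-containing HEPES buffer, pH 7.2 / Reagent: TAMRA-labelled myosin IIA heavy-chain peptide probe, 5 nM / Compound: one dose per compound / Timing: polarization read 5 min after assay mix addition, stable 5–60 min / Benchmarks: neutral control DMSO, positive control TFP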
PGC1a acetyl inh: PGC1a acetylation modulation, inhibitor mode | U2OS PGC1a acetylation, AlphaScreen anti-acetyl-lysine; with virally co-expressed GCN5 acetyltransferase | inhibition, % at 15.6 µM | 350,000 compounds, 0.17% hits | AID 651687;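 active = every replicate shows inhibition of at least 40%; inconclusive = mean inhibition at least 40% but some replicate below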;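 note: 0% = neutral control wells and 100% = positive control wells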
AID977621: wild-type E. coli growth inhibition versus H69 humanized strain – H69 mutant RFP, wild-type GFP, cherry-pick, dose response; shares compounds with Ecoli rRNA inh; fluorescence, 24 h; activity change, negative = inhibition at 50 µM; 1,900 tested, under 10 active; AID 977621;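 active = Wild-type ribosome reporter drop at least double the humanized mutant ribosome reporter drop, growth loss under a set limit; inconclusive = no clear call, values can overlap the other calls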;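 note: wild-type GFP and H69 mutant RFP strains grown together 50/50 in each well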
AID977628: E. coli growth inhibition, wild-type GFP versus h24 humanized RFP strain, dose response, h24 mutant RFP vs wild-type GFP, cherry-pick | shares compounds with Ecoli rRNA inh | E. coli WT GFP strain growth, fluorescence, 24 h | 1,900 tested, under 10 active | activity change, negative = inhibition at 50 µM;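 active = compound lowering the normal-ribosome reporter at least twice as much as the humanized-ribosome reporter, growth loss under a set limit; inconclusive = no clear call, values can overlap the other calls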;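 note: wild-type GFP and h24 humanized RFP strains co-cultured 1 to 1 per well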
* marks the source's active call; other numbers are inactive results; ? = inconclusive; . = no result given. Compounds with a hit are over-represented: about 3% of the library has one in this group of screens.

SMILES	SIRT5 inh	Ecoli rRNA inh	Cneo AK release	C2C12 statin	S100A4 MyoIIA	PGC1a acetyl inh	AID977621	AID977628
CC(C)n1cc(CN2CCCC(C(=O)Nc3cccc(-c4cc5ccccc5[nH]4)c3)C2)cn1 (stereo not drawn)	-1	-69	0	-1	1	-41	.	.
CS(=O)(=O)Nc1ccccc1C(=O)NCc1ccccc1Cl	-3	20	1	-54	3	7	.	.
Cc1nn(Cc2cccc(F)c2)c(C)c1NC(=O)c1c(Cl)cnn1C	1	-18*	.	.	2	.	-4.8	-0.98
CC(=O)Nc1ccc2c(c1)C(=O)N(C)C[C@@H](C)[C@@H](CN(C)C(=O)OC(C)(C)C)O2	.	1	.	.	.	.	.	.
CCc1nnc(NS(=O)(=O)c2ccc(NC(=O)c3cccc(Cl)c3)cc2)s1	.	-17*	.	4	-6	.	?	?
COc1ccccc1CNC(=O)CSc1ccc(C)cc1	.	-16*	.	.	-3	.	-6.4	.
O=C(Nc1cccc2cccnc12)c1ccccc1Cl	4	-3	-1	8	-1	7	.	.
C[C@H](NC(=O)C1CCN(C(=O)[C@H](Cc2ccccc2)NC(=O)OC(C)(C)C)CC1)C(=O)O	-4	11	1	-4	1	-1	.	.
C[C@@H]1CN([C@@H](C)CO)C(=O)c2cc(NC(=O)Nc3cccc4ccccc34)ccc2O[C@@H](C)CCCCO[C@H]1CN(C)C	-1	-1	6	7	8	-4	-6.2	2.7
Cc1cc(C)c2nc3sc(=Cc4ccc(-c5ccccc5C(=O)O)o4)c(=O)n3c2c1	2	-1	12	-1	-3	.	.	.
CCc1cccc(CC)c1NC(=O)Cn1c(-c2ccc(F)cc2)noc1=O	-6	-17*	.	.	-10	-12	-8.7	5.4
C[C@H](CO)N1C[C@H](C)[C@H](CN(C)C(=O)Nc2cccc3ccccc23)Oc2ccc(NC(=O)CCC(F)(F)F)cc2C1=O	-1	-4	-5	-26	5	4	.	.
Cc1cc(NC(=O)CS(=O)(=O)c2cn(Cc3cccc(Br)c3)c3ccccc23)no1	-1	-21*	5	4	-5	.	-15	.
O=C(NCc1cccnc1)C1CCN(S(=O)(=O)c2cc([N+](=O)[O-])ccc2Cl)CC1	.	-3.1*	3	-2	2	-12	-8.1	-13
CN(Cc1nnc(-c2ccc(F)cc2)o1)c1ccccc1	-2	-26*	-2	14	-8	-4	-7.6	-7
c1ccc(CNc2ncnc3sccc23)cc1	-2	-21*	3	9	4	.	.	?
Cn1cc(CN2CCCC(C(=O)Nc3cccc(-c4cc5ccccc5[nH]4)c3)C2)cn1 (stereo not drawn)	-1	-33*	2	-6	-8	.	1.4	-8.1
O=C(C[C@H]1CC[C@@H](NC(=O)Nc2ccccc2F)[C@@H](CO)O1)NCc1ccccc1	-2	-4	-1	7	10	6	.	.
O=C(Nc1ccc(Br)cc1)c1cccnc1N1CCCCC1	-2	-34*	2	60	-4	-29	-4.4	-7.9
CC(C)NC(=O)N(C)C[C@H]1Oc2ccc(NS(=O)(=O)c3cn(C)cn3)cc2C(=O)N([C@@H](C)CO)C[C@H]1C	-3	4	-4	.	10	4	.	.
CCCC#Cc1ccc([C@H]2[C@@H](CO)N3C(=O)CN(C(=O)c4ccccc4)C[C@H]23)cc1	-1	3	.	.	16	-11	.	.
CNC(=O)c1sc(-c2ccccn2)nc1C	9	-23*	.	.	-10	3	-21	-7.1
Cc1ccc(S(=O)(=O)N2CCCC(C(=O)NCc3ccccn3)C2)cc1 (stereo not drawn)	.	.	1	13	.	-19	.	.
C[C@H]1CN(C)C(=O)c2ccccc2O[C@H]1CN(C)S(C)(=O)=O	.	0	.	.	.	.	.	.
COc1ccc(S(=O)(=O)Nc2ccc3c(c2)C(=O)N([C@H](C)CO)C[C@@H](C)[C@H](CN(C)S(=O)(=O)c2ccc(F)cc2)OCCCC[C@@H](C)O3)cc1	11	0	1	?	-7	6	.	.
SMILES	SIRT5 inh	Ecoli rRNA inh	Cneo AK release	C2C12 statin	S100A4 MyoIIA	PGC1a acetyl inh	AID977621	AID977628
Cc1nnc(NC(=O)c2cc3ccccc3o2)s1	4	-2	-4	14	3	6	.	.
O=C(Nc1ccccc1N1CCOCC1)C1CCCCN1S(=O)(=O)c1ccccc1 (stereo not drawn)	.	-31*	.	.	12	-9	-11	-17
CCOC(=O)c1cnc2c(ccc3ccccc32)c1NCCCN(C)C	-5	-26*	-5	12	2	0	-4.3	.
NC(=O)c1cc(C(=O)c2ccc(Cl)cc2Cl)c[nH]1	-2	-13	.	-1	0	14	.	.
COc1ccc(NC(=O)Nc2cccc3c2O[C@H](CN(C)S(=O)(=O)c2ccc(C)cc2)[C@H](C)CN([C@@H](C)CO)C3=O)cc1	2	-19*	-6	4	3	2	.	?
O=C(Nc1cccc2ccccc12)c1ccc([N+](=O)[O-])o1	-1	-19*	-1	?	0	.	?	.
c1ccc(Sc2ncnc3ccccc23)cc1	0	-18*	2	40	-11	-29	.	?
Cc1cc(F)ccc1-c1cc(C(=O)NCC2CCCCC2)[nH]n1	1	-36*	-1	-11	17	1	.	?
CCC(=O)N(C)C[C@@H]1Oc2cc(-c3ccccc3F)ccc2S(=O)(=O)N([C@@H](C)CO)C[C@@H]1C	-1	-3	-3	11	-5	-29	.	.
Nc1cc([N+](=O)[O-])ccc1Nc1ccc(O)cc1	-1	-24*	0	17	-9	1	.	?
COCC(=O)N1[C@H](CO)[C@@H](c2ccc(-c3cccc(OC)c3)cc2)C12CN(C(C)=O)C2	-5	-2	.	.	-8	-5	.	.
O=[N+]([O-])c1ccc(N2CCN(CCOc3nonc3-c3ccccc3)CC2)c(Cl)c1	-3	18	3	-16	-2	10	.	.
CCNc1nc(N)c(C(=O)C23CC4CC(CC(C4)C2)C3)s1	-1	-23*	0	-25	-3	7	7.1	-6.3
O=C(C[C@H]1CC[C@H](NC(=O)Nc2ccccc2F)[C@H](CO)O1)NCc1ccc(-c2ccccc2)cc1	-1	-20*	.	.	6	.	-6.5	?
